Measurements published in ChEMBL document CHEMBL1134631 (J Med Chem, 2001).
Each block holds one compound with its values, some of them ahead of it.

Tests used:
Format in all cases: functional
[1] = tested on: Rattus norvegicus; assay: Percent inhibition of paw volume increase in carrageenan-induced rat after a dose of 40 mg/kg was administered and observed after 6 hours of incubation
[2] = species: Homo sapiens; assay: Percent ibuprofen detected after 2 hr incubation in acidic medium (pH=1) […]
Summary of the method: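 Compound (0.25 mM) in acetonitrile added to HCl solution at pH 1, 37 °C, incubated 2 h.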

[3] = tested on: Rattus norvegicus; assay: Ulcerogenic property after intragastric administration to conscious rats for 6 hrs
Summary of the method: (§1)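 Male Wistar rats (180-200 g), fasted 24 h with water allowed, groups of n = 6. […] Killed 6 h after dosing. Stomachs opened along the lesser curvature and examined under a stereomicroscope. Each haemorrhagic lesion was scored by greatest length (<1 mm = 1; 1-2 mm = 2; >2 mm = length in mm). Summed as lesion index, mean ± SEM.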

[4] = species: Homo sapiens; assay: Percent ibuprofen detected after 6 hr incubation in human plasma.
Summary of the method: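 Compound (0.0438 µmol) in 5 µL acetonitrile added to 495 µL human plasma at 37 °C and incubated 6 h. Diluted with acetonitrile containing 0.1% TFA and centrifuged (9600g, 15 min). […] Expressed as %, mean ± SEM.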

[5] = tested on: Rattus norvegicus; assay: Percent inhibition of paw volume increase in carrageenan-induced rat after a dose of 40 mg/kg was administered and observed after 4 hours of incubation
[6] = tested on: Rattus norvegicus; assay: Ulcerogenic property after intragastric administration to conscious rats after 6 hours of incubation; summary of the method: as §1
[7] = Antiaggregatory effect against arachidonic acid induced platelet aggregation from the human platelet rich plasma(PRP) in the presence of oxyheamoglobin(HbO2, 40 uM)
Summary of the method: (§2)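 Human citrated blood spun at 200g for 20 min to give PRP. Compound or DMSO (maximum 0.5%) added 10 min before arachidonic acid (0.5-1 mM, chosen to give 85-95% of maximal aggregation). Oxyhaemoglobin 40 µM final added 12 min before the activator. Light transmission read for 5 min at 37 °C with stirring. […] Mean ± SEM, n = 5.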

[8] = species: Homo sapiens; assay: Compound was evaluated for nitric oxide release (stimulate nitric oxide synthase) in human plasma
[9] = Antiaggregatory effect against arachidonic acid induced platelet aggregation from the human platelet rich plasma(PRP) in the presence of oxyhemoglobin (HbO2); summary of the method: as §2
[10] = tested on: Rattus norvegicus; assay: Percent inhibition of paw volume increase in carrageenan-induced rat after a dose of 120 mg/kg was administered and observed after 4 hours of incubation
[11] = tested on: Rattus norvegicus; assay: Alcerogenic property after intragastric administration to conscious rats for 6 hrs; summary of the method: as §1
[12] = tested on: Rattus norvegicus; assay: Percent inhibition of paw volume increase in carrageenan-induced rat after a dose of 120 mg/kg was administered and observed after 6 hours of incubation

SMILES: CC(C)Cc1ccc(C(C)C(=O)OCCCOc2nonc2S(=O)(=O)c2ccccc2)cc1 (stereo not given)
inhibition in vivo at 40 mg/kg [1]: 63.3% | Ibuprofen [2]: 13% | Lesion index [3]: 5.7 mm | Ibuprofen [4]: 26% | inhibition in vivo at 40 mg/kg [5]: 52.8%

IC50 [7]: 2.69 µM
SMILES: CC(C)Cc1ccc(C(C)C(=O)OCCCOc2no[n+]([O-])c2S(=O)(=O)c2ccccc2)cc1 (stereo not given)
inhibition in vivo at 40 mg/kg [1]: 41.5% | Lesion index [6]: 0 mm | Ibuprofen [2]: 12.9% | Ibuprofen [4]: 46.8% | NO2- (mol/mol) [8]: 34.7% | inhibition in vivo at 40 mg/kg [5]: 37.4%

IC50 [9]: 57.5 µM
SMILES: CC(C)Cc1ccc(C(C)C(=O)OCCCO[N+](=O)[O-])cc1 (stereo not given)
inhibition in vivo at 120 mg/kg [10]: 41.8% | Lesion index [11]: 0.7 mm | Ibuprofen [2]: 22.3% | inhibition in vivo at 120 mg/kg [12]: 40% | Ibuprofen [4]: 27.1% | NO2- (mol/mol) [8]: 3.2%

SMILES: CC(C)Cc1ccc(C(C)C(=O)OCCCOc2no[n+]([O-])c2Sc2ccccc2)cc1 (stereo not given)
inhibition in vivo at 120 mg/kg [10]: 40.7% | Ibuprofen [2]: 6.5% | inhibition in vivo at 120 mg/kg [12]: 36.2% | Lesion index [3]: 0 mm | Ibuprofen [4]: 35.6% | NO2- (mol/mol) [8]: 9.5%

SMILES: CCCOC(=O)C(C)c1ccc(CC(C)C)cc1 (stereo not given)
inhibition in vivo at 40 mg/kg [1]: 49.6% | Ibuprofen [2]: 11.7% | Lesion index [3]: 3.8 mm | Ibuprofen [4]: 22.9% | inhibition in vivo at 40 mg/kg [5]: 37.6%

SMILES: CC(C)Cc1ccc(C(C)C(=O)OCCCOc2nonc2Sc2ccccc2)cc1 (stereo not given)
inhibition in vivo at 120 mg/kg [10]: 48.3% | Ibuprofen [2]: 6.1% | inhibition in vivo at 120 mg/kg [12]: 54.4% | Lesion index [3]: 1.3 mm | Ibuprofen [4]: 8.9%
